# Measurements published in ChEMBL document CHEMBL1130411, “The practical synthesis of a methylenebisphosphonate analogue of benzamide adenine dinucleotide: inhibition of human inosine monophosphate dehydrogenase (type I and II)” (J Med Chem, 1997).
# pIC50: −log10 of the molar value.
# Columns and labels:
# K562 [1] = test: Differentiation of K-562 cells at 30 uM with coadministration of guanosine; type: functional, Homo sapiens
# Summary of the method: (§1)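 Human erythroleukemia K562 cells grown in RPMI 1640 with 10% heat-inactivated calf serum, glutamine and penicillin/streptomycin; incubated 5 days with compound, with or without 30 µM guanosine. Hemoglobin expression read by benzidine staining (0.1% benzidine in 0.25% H2O2, equal volume, 5 min, room temperature); 300-400 cells counted for % benzidine-positive. Duplicates; average of three experiments.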
# K562 [2] = test: Differentiation of K-562 cells at 15 uM with coadministration of guanosine; type: functional, Homo sapiens; summary of the method: as §1
# K562 [3] = test: Inhibition of growth in human erythroleukemia K-562 cells (% of untreated control); type: functional
# Summary of the method: (§2)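 K562 cells in RPMI 1640 with 10% heat-inactivated calf serum, glutamine, penicillin/streptomycin; seeded at 5 × 10³ per mL, compound (with or without 30 µM guanosine) added at start. After 5 days, MTT added, 3 h at 37 °C; formazan dissolved in acidified 2-propanol, absorbance 550 nm. Triplicate points; IC50 for 50% growth inhibition averaged over four experiments.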
# K562 [4] = test: Differentiation of K-562 cells at 30 uM with out coadministration of guanosine; type: functional, Homo sapiens; summary of the method: as §1
# K562 [5] = test: Differentiation of K-562 cells at 15 uM with out coadministration of guanosine; type: functional, Homo sapiens; summary of the method: as §1
# K562 [6] = test: Differentiation of K-562 cells at 19 uM with out coadministration of guanosine; type: functional, Homo sapiens; summary of the method: as §1
# K562 [7] = test: Differentiation of K-562 cells at 3.8 uM with coadministration of guanosine; type: functional, Homo sapiens; summary of the method: as §1
# K562 [8] = test: Differentiation of K-562 cells at 19 uM with coadministration of guanosine; type: functional, Homo sapiens; summary of the method: as §1
# K562 [9] = test: Differentiation of K-562 cells at 3.8 uM with out coadministration of guanosine; type: functional, Homo sapiens; summary of the method: as §1
# K562 [10] = test: Differentiation of K-562 cells at 60 uM with coadministration of guanosine; type: functional, Homo sapiens; summary of the method: as §1
# K562 [11] = test: Differentiation of K-562 cells at 120 uM with out coadministration of guanosine; type: functional, Homo sapiens; summary of the method: as §1
# K562 [12] = test: Differentiation of K-562 cells at 120 uM with coadministration of guanosine; type: functional, Homo sapiens; summary of the method: as §1
# K562 [13] = test: Differentiation of K-562 cells at 60 uM with out coadministration of guanosine; type: functional, Homo sapiens; summary of the method: as §1
# K562 [14] = test: Tested for inhibition of growth in human erythroleukemia K-562 cells.; type: functional, cell-based; summary of the method: as §2
# K562 [15] = test: Differentiation of K-562 cells at 7.5 uM with out coadministration of guanosine; type: functional, Homo sapiens; summary of the method: as §1
# K562 [16] = test: Differentiation of K-562 cells at 7.5 uM with coadministration of guanosine; type: functional, Homo sapiens; summary of the method: as §1
smiles,measurement,setting,value
NC(=O)c1csc([C@@H]2O[C@H](COP(=O)(O)CP(=O)(O)OC[C@@H]3O[C@H](n4cnc5c(N)ncnc54)[C@@H](O)[C@H]3O)[C@@H](O)[C@H]2O)n1,Benzidine positive cells,K562 [1],30%
same,Benzidine positive cells,K562 [2],23%
same,Growth inhibition (% of untreated control),K562 [3],90%
same,Benzidine positive cells,K562 [4],85%
same,Benzidine positive cells,K562 [5],34%
NC(=O)c1csc([C@@H]2O[C@H](CO)[C@@H](O)[C@H]2O)n1 [TIAZOFURIN],Benzidine positive cells,K562 [6],80%
same,Benzidine positive cells,K562 [7],12%
same,Benzidine positive cells,K562 [8],40%
same,Benzidine positive cells,K562 [9],36%
same,Growth inhibition (% of untreated control),K562 [3],90%
NC(=O)c1cccc([C@@H]2O[C@H](COP(=O)(O)CP(=O)(O)OC[C@@H]3O[C@H](n4cnc5c(N)ncnc54)[C@@H](O)[C@H]3O)[C@@H](O)[C@H]2O)c1,Benzidine positive cells,K562 [10],15%
same,Benzidine positive cells,K562 [11],75%
same,Benzidine positive cells,K562 [12],17%
same,Benzidine positive cells,K562 [13],45%
same,Growth inhibition (% of untreated control),K562 [3],90%
same,pIC50,K562 [14],4.22
NC(=O)c1csc([C@H]2O[C@@H](COP(=O)(O)OP(=O)(O)OC[C@H]3O[C@@H](n4cnc5c(N)ncnc54)[C@H](O)[C@@H]3O)[C@H](O)[C@@H]2O)n1,Benzidine positive cells,K562 [15],50%
same,Benzidine positive cells,K562 [2],30%
same,Growth inhibition (% of untreated control),K562 [3],80%
same,Benzidine positive cells,K562 [16],15%
same,Benzidine positive cells,K562 [5],70%
